Marks after values point to notes of the source that are not given here.
Experiments:
Format in all cases: in vivo, human
[1] = test system: plasma 7α‐hydroxy‐4‐cholesten‐3‐one (C4); assay: Plasma C4 level, M-test; settings: Day 8 and Day 14; P < 0.001 except 2.5 mg day^–1
[2] = test system: patients with chronic constipation; assay: Adverse events, M-test
How it was run: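 Patients randomized 5:1 to test compound (2.5, 5, 10, 15 or 20 mg) or placebo. Oral tablet once daily before breakfast for 14 consecutive days, inpatient Day –2 to Day 21. AE type, severity and incidence were recorded with physical exams, vital signs, 12-lead ECG and laboratory tests. Proportions of patients with AEs were tabulated, and dose-dependency was tested by Cochran–Armitage trend test.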

[3] = test system: patients with chronic constipation; assay: Bowel functions; settings: for proportion of patients with first SBM within 24 h: placebo 40.0%
How it was run: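 Test compound or placebo orally once daily before breakfast for 14 days. Patients recorded the time of each BM (BM, SBM, complete SBM), Bristol Stool Form Scale, straining (five levels), completeness of evacuation and GI symptoms including discomfort (five levels). Bisacodyl suppository rescue was allowed after ≥72 h without BM with symptoms. Descriptive statistics were used.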

[4] = Pharmacokinetics of elobixibat; settings: for C1max / t1(1/2) / C8max / t8(1/2) / C14max / t14(1/2): geometric mean (CV)
How it was run: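 Once-daily oral dosing before breakfast for 14 days. Plasma was drawn predose and at 0.5–12 h on Days –1, 1, 8 and 14, plus intermittent days to Day 21. Measured by LC–MS/MS (LLOQ 10.0 pg ml–1). Noncompartmental Cmax and AUC(0–t) on log-transformed values. Accumulation ratios were Day 8/Day 1 and Day 14/Day 1. Sex effect was expressed as back-transformed male/female LSM ratio.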

[5] = test system: serum high‐density lipoprotein cholesterol (HDL‐C); assay: Serum HDL-C level, M-test
QTcF intervals = assay: ECG QTcF evaluation; settings: S-test and M-test, 2.5-20 mg
How it was run: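 12-lead surface ECG in both single- and 14-day dosing tests. QT was Fridericia-corrected by experienced central-laboratory readers. ΔQTcF from baseline was calculated at each time point, and ΔΔQTcF versus placebo was estimated with 90% CI. Categorical counts: absolute QTcF >450, >480 and >500 ms; ΔQTcF >30 and >60 ms.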

[6] = test system: plasma 7α‐hydroxy‐4‐cholesten‐3‐one (C4); assay: Food effect on plasma C4, S-test; settings: up to 24 h, AUEC P < 0.001
How it was run: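 Crossover single dose taken 15 min before breakfast or fasting. Plasma was sampled predose and at 0.5–12 h on Days –1, 1, 7 and 8, plus daily. C4 was measured by LC–MS/MS (LLOQ 2 ng ml–1). […] Food effect was assessed by linear mixed model (dose, food, intervention, period fixed; patient random).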

[7] = 2.5 mg once daily 14 days (group n=10)
[8] = 5 mg once daily 14 days (group n=10)
[9] = 10 mg once daily 14 days (group n=9)
[10] = 15 mg once daily 14 days (group n=10)
[11] = 20 mg once daily 14 days (group n=10)
[12] = Day 1, 2.5 mg once daily before breakfast
[13] = Day 1, 5 mg once daily before breakfast
[14] = Day 1, 10 mg once daily before breakfast
[15] = Day 1, 15 mg once daily before breakfast
[16] = Day 1, 20 mg once daily before breakfast
[17] = Day 8, 2.5 mg once daily before breakfast
[18] = Day 8, 5 mg once daily before breakfast
[19] = Day 8, 10 mg once daily before breakfast
[20] = Day 8, 15 mg once daily before breakfast
[21] = Day 8, 20 mg once daily before breakfast
[22] = Day 14, 2.5 mg once daily before breakfast
[23] = Day 14, 5 mg once daily before breakfast
[24] = Day 14, 10 mg once daily before breakfast
[25] = Day 14, 15 mg once daily before breakfast
[26] = Day 14, 20 mg once daily before breakfast
[27] = M-test Day 8, linear mixed effect model
[28] = M-test Day 14, linear mixed effect model

CCCCC1(CCCC)CN(c2ccccc2)c2cc(SC)c(OCC(=O)N[C@@H](C(=O)NCC(=O)O)c3ccccc3)cc2S(=O)(=O)C1 [elobixibat]
C4 AUEC relative to placebo (ANCOVA) [1]: significantly greater
AEs associated with gastrointestinal disorders, % of patients [2, 7]: (80.0) %
AEs associated with gastrointestinal disorders, n of patients [2, 7]: 8
Any AEs, % of patients [2, 7]: (80.0) %
Any AEs, n of patients [2, 7]: 8
abdominal distention, % of patients [2, 7]: (30.0) %
abdominal distention, n of patients [2, 7]: 3
abdominal pain lower, % of patients [2, 7]: (40.0) %
abdominal pain lower, n of patients [2, 7]: 4
abdominal pain upper, n of patients [2, 7]: 0
diarrhoea, % of patients [2, 7]: (10.0) %
diarrhoea, n of patients [2, 7]: 1
AEs associated with gastrointestinal disorders, % of patients [2, 8]: (80.0) %
AEs associated with gastrointestinal disorders, n of patients [2, 8]: 8
Any AEs, % of patients [2, 8]: (90.0) %
Any AEs, n of patients [2, 8]: 9
abdominal distention, % of patients [2, 8]: (30.0) %
abdominal distention, n of patients [2, 8]: 3
abdominal pain lower, % of patients [2, 8]: (30.0) %
abdominal pain lower, n of patients [2, 8]: 3
abdominal pain upper, % of patients [2, 8]: (20.0) %
abdominal pain upper, n of patients [2, 8]: 2
diarrhoea, % of patients [2, 8]: (40.0) %
diarrhoea, n of patients [2, 8]: 4
AEs associated with gastrointestinal disorders, % of patients [2, 9]: (77.8) %
AEs associated with gastrointestinal disorders, n of patients [2, 9]: 7
Any AEs, % of patients [2, 9]: (100.0) %
Any AEs, n of patients [2, 9]: 9
abdominal distention, % of patients [2, 9]: (22.2) %
abdominal distention, n of patients [2, 9]: 2
abdominal pain lower, % of patients [2, 9]: (33.3) %
abdominal pain lower, n of patients [2, 9]: 3
abdominal pain upper, % of patients [2, 9]: (22.2) %
abdominal pain upper, n of patients [2, 9]: 2
diarrhoea, % of patients [2, 9]: (44.4) %
diarrhoea, n of patients [2, 9]: 4
AEs associated with gastrointestinal disorders, % of patients [2, 10]: (70.0) %
AEs associated with gastrointestinal disorders, n of patients [2, 10]: 7
Any AEs, % of patients [2, 10]: (90.0) %
Any AEs, n of patients [2, 10]: 9
abdominal distention, % of patients [2, 10]: (40.0) %
abdominal distention, n of patients [2, 10]: 4
abdominal pain lower, % of patients [2, 10]: (40.0) %
abdominal pain lower, n of patients [2, 10]: 4
abdominal pain upper, n of patients [2, 10]: 0
diarrhoea, % of patients [2, 10]: (40.0) %
diarrhoea, n of patients [2, 10]: 4
AEs associated with gastrointestinal disorders, % of patients [2, 11]: (90.0) %
AEs associated with gastrointestinal disorders, n of patients [2, 11]: 9
Any AEs, % of patients [2, 11]: (90.0) %
Any AEs, n of patients [2, 11]: 9
abdominal distention, % of patients [2, 11]: (60.0) %
abdominal distention, n of patients [2, 11]: 6
abdominal pain lower, % of patients [2, 11]: (50.0) %
abdominal pain lower, n of patients [2, 11]: 5
abdominal pain upper, % of patients [2, 11]: (20.0) %
abdominal pain upper, n of patients [2, 11]: 2
diarrhoea, % of patients [2, 11]: (80.0) %
diarrhoea, n of patients [2, 11]: 8
safety and tolerability ([2]; once‐daily administration, female and male patients): safe and tolerated up to 20 mg
proportion of patients with first SBM within 24 h ([3]; 2.5 mg day^–1 (10/10)): 100%
proportion of patients with first SBM within 24 h ([3]; 5 mg day^–1 (10/10)): 100%
proportion of patients with first SBM within 24 h ([3]; 10 mg day^–1 (9/9)): 100%
proportion of patients with first SBM within 24 h ([3]; 15 mg day^–1 (8/9)): 88.9%
proportion of patients with first SBM within 24 h ([3]; 20 mg day^–1 (10/10)): 100%
patients reporting worse abdominal discomfort ([3]; 20 mg day^–1 group): 40%
patients reporting improvement of abdominal discomfort ([3]; 5 and 10 mg day^–1 groups): Nearly half
time to the first SBM compared with placebo ([3]; M-test): evidently shorter
changes in SBM frequency from baseline (Week –1) ([3]; M-test Weeks 1 and 2): dose‐dependent increases
drug accumulation on multiple administration ([4]; 5 and 15 mg day^–1 dosages (Discussion)): slight accumulation
C1max [4, 12]: 98.69 (56.9) pg ml^–1
t1(1/2) [4, 12]: 1.89 (40.9) ^a h
C1max [4, 13]: 164.83 (54.7) pg ml^–1
t1(1/2) [4, 13]: 2.41 (32.7) h
C1max [4, 14]: 284.67 (39.6) ^a pg ml^–1
t1(1/2) [4, 14]: 2.69 (30.7) ^a h
C1max [4, 15]: 468.71 (63.7) pg ml^–1
t1(1/2) [4, 15]: 3.28 (75.7) h
C1max [4, 16]: 932.04 (76.3) pg ml^–1
t1(1/2) [4, 16]: 3.14 (62.4) h
C8max [4, 17]: 99.39 (63.6) pg ml^–1
t8(1/2) [4, 17]: 2.42 (31.2) h
C8max [4, 18]: 139.45 (50.7) pg ml^–1
t8(1/2) [4, 18]: 3.29 (68.9) h
C8max [4, 19]: 283.84 (17.9) pg ml^–1
t8(1/2) [4, 19]: 4.96 (64.1) h
C8max [4, 20]: 388.55 (82.0) pg ml^–1
t8(1/2) [4, 20]: 4.62 (58.2) h
C8max [4, 21]: 581.32 (53.6) pg ml^–1
t8(1/2) [4, 21]: 5.16 (45.2) h
C14max [4, 22]: 82.66 (50.4) pg ml^–1
t14(1/2) [4, 22]: 2.34 (50.8) ^a h
C14max [4, 23]: 165.57 (35.0) pg ml^–1
t14(1/2) [4, 23]: 3.73 (61.0) h
C14max [4, 24]: 236.11 (34.4) pg ml^–1
t14(1/2) [4, 24]: 6.19 (146.0) h
C14max [4, 25]: 383.19 (73.5) pg ml^–1
t14(1/2) [4, 25]: 5.68 (74.9) h
C14max [4, 26]: 953.18 (53.6) pg ml^–1
t14(1/2) [4, 26]: 7.23 (37.5) h
AUC8(0–t), back transformed LSM ratio male/female [4, 27]: 0.9947
C8max, back transformed LSM ratio male/female [4, 27]: 0.8416
AUC14(0–t), back transformed LSM ratio male/female [4, 28]: 0.9863
C14max, back transformed LSM ratio male/female [4, 28]: 0.9675
drug accumulation from Cmax (Rac) ([4]; all dosage groups, 90% CIs of Rac included 1.000): No drug accumulation
time to steady state of plasma concentration ([4]; multiple administration once daily): ≤ 8 days
HDL‐C levels, trend [5]: no clear trend
QTcF prolongation (>450 ms), categorical analysis (QTcF intervals): no QTcF prolongation
C4 Emax and AUEC, breakfast regimen compared with no‐breakfast regimen [6]: significantly greater elevations
